Calls of active or inactive are those of the source. The calls are words filed in the database; no cut-off is given here.
Columns and labels:
[1] = tested on: Human alphaherpesvirus 1; assay: Antiviral activity against HSV1 in african green monkey Vero cells assessed as resistance to viral infection after 1 hr at 37 degC; assay type: functional, organism-based; conditions: Human alphaherpesvirus 1, Vero
In short: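 Vero monolayers exposed to peptide 1 h at 37°C, rinsed three times, infected with hrR3 (MOI 0.01) 1 h at 37°C without peptide. pH 3 citrate inactivates extracellular virus; lysate β-galactosidase (CPR-Gal, 570 nm) read 6 h later. EC50 from dose-response, triplicates per concentration.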

[2] = tested on: Human alphaherpesvirus 1; assay: Antiviral activity against HSV1 in african green monkey Vero cells assessed as viral inactivation after 1 hr at 37 degC; assay type: functional, organism-based; conditions: Human alphaherpesvirus 1, Vero
In short: (§1)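 hrR3 virions (1×10^6–6×10^6 PFU/ml) in serum-free DMEM incubated with peptide 1 h at 37°C. Free peptide removed by 1,000-fold dilution or by pelleting at 14,000 × g. Infectivity then titrated on Vero cells in triplicate by lysate β-galactosidase or X-Gal staining. EC50 from dose-response curves.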

[3] = tested on: Human alphaherpesvirus 1; assay: Inhibition of HSV1 entry in african green monkey Vero cells assessed as beta-galactosidase activity for 1 hr at 37 degC; assay type: functional, organism-based; conditions: Human alphaherpesvirus 1, Vero
In short: (§2)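 HSV-1 hrR3 (MOI 0.02–0.03) adsorbed to precooled Vero cells 1 h at 4°C and rinsed. Peptide added at 4°C, shifted to 37°C for 1 h of entry. Peptide rinsed off; pH 3 citrate 60 s. Lysis at 6 h, initial β-galactosidase rate (CPR-Gal, 570 nm) relative to mock, minus cycloheximide background; triplicates.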

[4] = tested on: Vero; assay: Cytotoxicity against african green monkey Vero cells by trypan blue exclusion assay; assay type: cell-based; conditions: chlorocebus sabaeus
In short: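 Viability by trypan blue exclusion in Vero cells after peptide exposure.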

[5] = tested on: Human alphaherpesvirus 2; assay: Antiviral activity against HSV2 333 assessed by plaque reduction assay; assay type: functional, organism-based
In short: (§3)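 Plaque reduction on Vero monolayers with HSV-2 strain 333, 150 PFU/well adsorbed 1 h at 4°C. Peptide added at 4°C, shift to 37°C 10 min later; alternatively cells pretreated 1 h at 4°C with peptide and rinsed before virus. Extracellular virus inactivated; 2% methylcellulose overlay for 2.5 days; crystal violet plaque counts.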

[6] = tested on: Human alphaherpesvirus 1; assay: Inhibition of HSV1 entry in african green monkey Vero cells assessed as beta-galactosidase activity relative to control […]; assay type: functional, organism-based; conditions: Human alphaherpesvirus 1, Vero; in short: as §2
[7] = tested on: Human alphaherpesvirus 2; assay: Antiviral activity against HSV2 333 assessed as resistance against viral infection; assay type: functional, organism-based
[8] = tested on: Human alphaherpesvirus 1; assay: Inhibition of HSV1 hrR3S syncytium formation in african green monkey Vero cells assessed as reduction of beta-galactosidase activity at 100 uM; assay type: functional; design: scale not given: the % may be the effect or the level left
In short: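 Confluent Vero (2.0 × 10^5 cells/well) infected with syncytial hrR3S (MOI 0.02 to 0.05) 1 to 2 h at 37°C, rinsed, then held up to 24 h at 37°C in carbonate-buffered serum DMEM with neutralizing anti-HSV-1 antibody (50-fold dilution) ± peptide. Fusion read as initial β-galactosidase rate in NP-40 lysates with CPR-Gal at 570 nm.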

[9] = tested on: Human alphaherpesvirus 1; assay: Inhibition of HSV1 attachment in african green monkey Vero cells at 100 uM at 37 degC; assay type: functional; conditions: Human alphaherpesvirus 1, Vero
[10] = tested on: Human alphaherpesvirus 1; assay: Inactivation of HSV1 in african green monkey Vero cells assessed as beta-galactosidase activity upto 200 uM at 37 degC; assay type: functional, organism-based; in short: as §1
[11] = tested on: Human alphaherpesvirus 1; assay: Antiviral activity against HSV1 assessed as Inhibition of VP16 nuclear translocation in african green monkey Vero cells at 300 uM after 1 hr at 37 degC; assay type: functional; design: scale not given: the % may be the effect or the level left
In short: (§4)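 Vero cells on poly-L-lysine coverslips; HSV-1 adsorbed 80 min at 4°C (MOI 10). Peptide at 50 μM present for the last 20 min of adsorption and through the 1 h 37°C entry period, or virus pretreated with 300 μM for 1 h at 37°C and then diluted. Cells fixed, anti-VP16 immunofluorescence, 50 cells per group scored for nuclear VP16.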

[12] = tested on: Human alphaherpesvirus 1; assay: Antiviral activity against HSV1 assessed as Inhibition of VP16 nuclear translocation in african green monkey Vero cells at 50 uM after 1 hr at 4 degC; assay type: functional; design: scale not given: the % may be the effect or the level left; in short: as §4
[13] = tested on: Human alphaherpesvirus 1; assay: Inhibition of HSV1 entry in african green monkey Vero cells assessed as beta-galactosidase activity at 30 uM at 33 degC after 40 mins; assay type: functional, organism-based
In short: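 Vero cells on strip-well plates with hrR3 adsorbed 1 h at 4°C; entry started by floating the plate at 33°C. Peptide added just before the shift or 35 min after, returning to 33°C at 40 min. At set times, external virus inactivated with pH 3 citrate. Lysed 6 h later; β-galactosidase initial rate read against mock-treated controls, triplicate.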

[14] = tested on: Human alphaherpesvirus 2; assay: Antiviral activity against HSV2 333 pretreated for 1 hr before viral infection at 4 degC by plaque reduction assay; assay type: functional, organism-based; in short: as §3
[15] = tested on: Human alphaherpesvirus 1; assay: Antiviral activity against HSV1 hrR3S infected african green monkey Vero cells assessed as inhibition of viral cell-cell spread at 100 uM; assay type: functional, organism-based
In short: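 Vero cells infected with syncytial hrR3S (MOI 0.02–0.05) for 1–2 h at 37°C, then held up to 24 h at 37°C with 50-fold diluted neutralizing anti-HSV-1 antibody ± peptide. Syncytia viewed by X-Gal staining; fusion quantified as initial rate of lysate β-galactosidase.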

Compound | EC50 [1] | EC50 [2] | EC50 [3] | Activity [4] | other results
CCCC[C@H](NC(=O)[C@H](CCCC)NC(=O)[C@H](CCC(N)=O)NC(=O)[C@H](CCCNC(=N)N)NC(=O)[C@H](CCCNC(=N)N)NC(=O)[C@H](CCCCN)NC(=O)[C@H](CCCCN)NC(=O)[C@H](CCCNC(=N)N)NC(=O)CN)C(=O)N[C@@H](CCCNC(=N)N)C(=O)N[C@@H](CS)C(=O)O | 230 µM | 900 µM | 48000 nM | Non-toxic | –
N=C(N)NCCC[C@H](NC(=O)CN)C(=O)N[C@@H](CCCCN)C(=O)N[C@@H](CCCCN)C(=O)N[C@@H](CCCNC(=N)N)C(=O)N[C@@H](CCCNC(=N)N)C(=O)N[C@@H](CCC(N)=O)C(=O)N[C@@H](CCCNC(=N)N)C(=O)N[C@@H](CCCNC(=N)N)C(=O)N[C@@H](CCCNC(=N)N)C(=O)N[C@@H](CS)C(N)=O | 3.9 µM | 390 µM | 900 nM | Non-toxic | –
N=C(N)NCCC[C@@H](NC(=O)CN)C(=O)N[C@H](CCCCN)C(=O)N[C@H](CCCCN)C(=O)N[C@H](CCCNC(=N)N)C(=O)N[C@H](CCCNC(=N)N)C(=O)N[C@H](CCC(N)=O)C(=O)N[C@H](CCCNC(=N)N)C(=O)N[C@H](CCCNC(=N)N)C(=O)N[C@H](CCCNC(=N)N)C(=O)N[C@H](CS)C(N)=O | 1.1 µM | 200 µM | 900 nM | Non-toxic | EC50 [5]: 2500 nM; EC50 [6]: 300 nM; EC50 [7]: 81 µM
N=C(N)NCCC[C@@H](NC(=O)CNC(=O)CCCCCNC(=O)CCCC[C@@H]1SC[C@@H]2NC(=O)N[C@@H]21)C(=O)N[C@H](CCCCN)C(=O)N[C@H](CCCCN)C(=O)N[C@H](CCCNC(=N)N)C(=O)N[C@H](CCCNC(=N)N)C(=O)N[C@H](CCC(N)=O)C(=O)N[C@H](CCCNC(=N)N)C(=O)N[C@H](CCCNC(=N)N)C(=O)N[C@H](CCCNC(=N)N)C(=O)N[C@H](CS)C(=O)O | – | – | 2100 nM | Non-toxic | Activity [8]: 93%; inhibition at 100 µM [9]: 25%
N=C(N)NCCC[C@@H](NC(=O)CN)C(=O)N[C@H](CCCCN)C(=O)N[C@H](CCCCN)C(=O)N[C@H](CCCNC(=N)N)C(=O)N[C@H](CCCNC(=N)N)C(=O)N[C@H](CCC(N)=O)C(=O)N[C@H](CCCNC(=N)N)C(=O)N[C@H](CCCNC(=N)N)C(=O)N[C@H](CCCNC(=N)N)C(=O)N1CCC[C@@H]1C(N)=O | > 1200 µM | 1050 µM | 700 nM | Non-toxic | EC50 [6]: 300 nM
N=C(N)NCCC[C@H](NC(=O)CN)C(=O)N[C@@H](CCCCN)C(=O)N[C@@H](CCCCN)C(=O)N[C@@H](CCCNC(=N)N)C(=O)N[C@@H](CCCNC(=N)N)C(=O)N[C@@H](CCC(N)=O)C(=O)N[C@@H](CCCNC(=N)N)C(=O)N[C@@H](CCCNC(=N)N)C(=O)N[C@@H](CCCNC(=N)N)C(=O)N[C@@H](CS)C(=O)O | 3.3 µM | 96 µM | 3100 nM | Non-toxic | Activity [10]: Active; Activity [11]: 2.5%; Activity [12]: 6%
N=C(N)NCCC[C@H](NC(=O)CNC(=O)CCCCCNC(=O)CCCC[C@@H]1SC[C@@H]2NC(=O)N[C@@H]21)C(=O)N[C@@H](CCCCN)C(=O)N[C@@H](CCCCN)C(=O)N[C@@H](CCCNC(=N)N)C(=O)N[C@@H](CCCNC(=N)N)C(=O)N[C@@H](CCC(N)=O)C(=O)N[C@@H](CCCNC(=N)N)C(=O)N[C@@H](CCCNC(=N)N)C(=O)N[C@@H](CCCNC(=N)N)C(=O)N[C@@H](CS)C(N)=O | – | – | 5700 nM | Non-toxic | –
CCCC[C@H](NC(=O)[C@H](CCCNC(=N)N)NC(=O)CN)C(=O)N[C@@H](CCCC)C(=O)N[C@@H](CCCNC(=N)N)C(=O)N[C@@H](CCCNC(=N)N)C(=O)N[C@@H](CCC(N)=O)C(=O)N[C@@H](CCCNC(=N)N)C(=O)N[C@@H](CCCNC(=N)N)C(=O)N[C@@H](CCCNC(=N)N)C(=O)N[C@@H](CS)C(N)=O | 92 µM | 115 µM | 9600 nM | Non-toxic | Activity [13]: Active
N=C(N)NCCC[C@@H](NC(=O)CN)C(=O)N[C@H](CCCCN)C(=O)N[C@H](CCCCN)C(=O)N[C@H](CCCNC(=N)N)C(=O)N[C@H](CCCNC(=N)N)C(=O)N[C@H](CCC(N)=O)C(=O)N[C@H](CCCNC(=N)N)C(=O)N[C@H](CCCNC(=N)N)C(=O)N[C@H](CCCNC(=N)N)C(=O)N[C@H](CS)C(=O)O | 5.4 µM | 150 µM | 2500 nM | Non-toxic | EC50 [5]: 1300 nM; EC50 [14]: 7.7 µM; Activity [15]: Active
CCCC[C@H](NC(=O)[C@H](CCCC)NC(=O)[C@H](CCC(N)=O)NC(=O)[C@H](CCCNC(=N)N)NC(=O)[C@H](CCCNC(=N)N)NC(=O)[C@H](CCCCN)NC(=O)[C@H](CCCCN)NC(=O)[C@H](CCCNC(=N)N)NC(=O)CNC(=O)CCCCCNC(=O)CCCC[C@@H]1SC[C@@H]2NC(=O)N[C@@H]21)C(=O)N[C@@H](CCCNC(=N)N)C(=O)N[C@@H](CS)C(=O)O | – | – | 37000 nM | Non-toxic | –
N=C(N)NCCC[C@@H](NC(=O)CN)C(=O)N[C@H](CCCCN)C(=O)N[C@H](CCCCN)C(=O)N[C@H](CCCNC(=N)N)C(=O)N[C@H](CCCNC(=N)N)C(=O)N[C@H](CCC(N)=O)C(=O)N[C@H](CCCNC(=N)N)C(=O)N[C@H](CCCNC(=N)N)C(=O)N[C@H](CCCNC(=N)N)C(=O)N[C@H](CSSC[C@@H](NC(=O)[C@@H](CCCNC(=N)N)NC(=O)[C@@H](CCCNC(=N)N)NC(=O)[C@@H](CCCNC(=N)N)NC(=O)[C@@H](CCC(N)=O)NC(=O)[C@@H](CCCNC(=N)N)NC(=O)[C@@H](CCCNC(=N)N)NC(=O)[C@@H](CCCCN)NC(=O)[C@@H](CCCCN)NC(=O)[C@@H](CCCNC(=N)N)NC(=O)CN)C(N)=O)C(N)=O | 0.4 µM | 34 µM | 600 nM | Non-toxic | –
N=C(N)NCCC[C@H](NC(=O)[C@H](CCCNC(=N)N)NC(=O)[C@H](CCCNC(=N)N)NC(=O)[C@H](CCC(N)=O)NC(=O)[C@H](CCCNC(=N)N)NC(=O)[C@H](CCCNC(=N)N)NC(=O)[C@H](CCCCN)NC(=O)[C@H](CCCCN)NC(=O)[C@H](CCCNC(=N)N)NC(=O)CN)C(N)=O | > 1200 µM | > 1200 µM | 1000 nM | Non-toxic | EC50 [6]: 300 nM

— ChEMBL document CHEMBL1143823, “Addition of a C-terminal cysteine improves the anti-herpes simplex virus activity of a peptide containing the human immunodeficiency virus type 1 TAT protein transduction domain” (Antimicrob Agents Chemother, 2007)
